The nature of series [1]: Stability in pH 7.4 isotonic tris buffer assessed as parent compound remaining after 6 hrs by HPLC analysis. Type of series: physicochemical. The conditions noted are these: read-out: Stability. An outline of the steps:
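Chemical hydrolysis was run at 37 °C in isotonic Tris-HCl buffer at pH 7.4. The percentage of intact parent was measured after 6 h.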

Series [2] has as its target T1, Large neutral amino acids transporter small subunit 1 (Homo sapiens, UniProt Q01650). Put plainly: Drug uptake in human MCF7 cells assessed as LAT1-mediated drug transportation rate at 25 to 50 uM after 10 mins by LC-MS analysis. In kind it is ADME, cell-based. The conditions noted are these: mcf7, 10 min.
Series [3] deals with T1, Large neutral amino acids transporter small subunit 1. Put plainly: Inhibition of LAT1-mediated [14C]-L-leucine uptake in human MCF7 cells after 5 mins by liquid scintillation counting method. In kind it is cell-based.
Series [4] in a line: Stability in 75% rat plasma assessed as parent compound remaining after 6 hrs by HPLC analysis. Type of series: ADME, cell-free. The conditions noted are these: read-out: Stability. An outline of the steps: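 Incubated at 37 °C in 75% rat plasma, alongside isotonic Tris-HCl buffer (pH 7.4) and 10% rat liver homogenate. The read-out was the percentage of intact parent compound after 6 h, taken as conversion to dopamine.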

Series [5] in a line: Stability in 10% rat liver homogenates assessed as parent compound remaining after 6 hrs by HPLC analysis. Type of series: ADME, tissue-based. The conditions noted are these: for remaining at 6 h: 10% rat liver homogenate, read-out: Stability. The essentials: (§1)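 Conversion of the compound was followed at 37 °C in 10% rat liver homogenate. The intact parent was tracked over time up to 6 h, and half-life or the percentage remaining at 6 h was taken from this.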

Series [6] has as its target T1, Large neutral amino acids transporter small subunit 1. Put plainly: Drug uptake in human MCF7 cells assessed as LAT1-mediated drug transportation rate at 3.125 to 100 uM after 10 mins by LC-MS analysis. In kind it is ADME, cell-based. The conditions noted are these: mcf7, 10 min.
Series [7] is described as follows: Half-life in human in presence of AADC inhibitor carbidopa. The conditions noted are these: in vivo. In kind it is ADME, organism-based.
The nature of series [8]: Half life in 10% rat liver homogenate by HPLC method. Type of series: ADME, tissue-based. The essentials: as §1
Series [9] can be described thus: Half-life in human in presence of COMT inhibitor entacapone. Type of series: ADME, organism-based. The conditions noted are these: in vivo.

This note sets out measurements from ChEMBL document CHEMBL4229488, “Secondary carbamate linker can facilitate the sustained release of dopamine from brain-targeted prodrug” (Bioorg Med Chem Lett, 2018).

T1 sequence (Q01650 whole entry): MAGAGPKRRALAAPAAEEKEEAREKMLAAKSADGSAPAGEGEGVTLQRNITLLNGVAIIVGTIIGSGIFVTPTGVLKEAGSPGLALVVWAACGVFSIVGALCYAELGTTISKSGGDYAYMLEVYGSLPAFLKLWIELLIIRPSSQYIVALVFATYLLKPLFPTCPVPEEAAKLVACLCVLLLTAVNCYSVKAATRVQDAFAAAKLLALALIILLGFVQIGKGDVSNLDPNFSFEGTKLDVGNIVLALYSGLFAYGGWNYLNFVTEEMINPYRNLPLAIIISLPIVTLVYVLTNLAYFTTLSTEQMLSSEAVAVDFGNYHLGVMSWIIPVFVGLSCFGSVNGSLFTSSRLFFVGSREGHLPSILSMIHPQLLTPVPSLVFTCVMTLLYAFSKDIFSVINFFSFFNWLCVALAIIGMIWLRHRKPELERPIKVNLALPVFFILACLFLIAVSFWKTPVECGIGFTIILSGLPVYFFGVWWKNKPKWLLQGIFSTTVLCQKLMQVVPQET

By Vmax is commonly meant the top rate of the reaction or transport when substrate is in excess. One may read the IC50 as the concentration that inhibits the measured activity by half. Read a low IC50 as greater potency in that assay. Take `Cl.N[C@@H](Cc1ccc(OC(=O)NCCc2ccc(O)c(O)c2)cc1)C(=O)O`: the remaining at 6 h is 78.1 to 93.1% in series [1], 40.5 to 60.5% in [4] and 63.2 to 66.5% in [5]. Moreover, the maximum rate (Vmax) in series [2] is listed as under 3 pmol/mg/min. In [3], this molecule displayed an IC50 of 27.7 µM. In addition, the inhibition result in series [3] is “Dose-dependent effect”.

As for `Cl.NC(Cc1cccc(C(=O)NCCc2ccc(O)c(O)c2)c1)C(=O)O` (stereo not given), the remaining at 6 h in [1] lay in the range of 83.2 to 83.7%; in [4] it was 57.4 to 62.7%; in series [5], 47.7 to 51.9%. The Vmax in series [2] is on record as under 3 pmol/mg/min. This molecule also came in with an IC50 in [3] of 32.4 µM. For the same molecule, in series [3], the inhibition entry was “Dose-dependent effect”.

In general, half-life refers to the time in which the quantity being followed falls by half. Consider `N[C@@H](Cc1ccc(O)c(O)c1)C(=O)O` [LEVODOPA], for which, in series [6], the Vmax is reported as 2.6 nmol/mg/min. Besides, the half-life was 60 min in series [7], 15.5 min in [8] and 30 to 90 min in series [9]. Besides, the remaining at 6 h in series [1] fell in the range of 99.8 to 103%. The molecule also registered an IC50 in series [3] of 100 µM. Further, in [3], the inhibition result was “Dose-dependent effect”. For the same molecule, in [5] (tissue homogenate, 6 h), the Stability result is on record as “Unstable”.
